The source made the active and inactive calls. The rule behind the calls is not given here.
Legend:
[1] = Antitumor activity against mouse early Lewis lung carcinoma allografted in BDF1 mouse assessed as increase in host life span at 60 mg/kg, ip administered as single dose on 1 or 2 days post-tumor implantation; format: functional; conditions: route intraperitoneal
Outline: (§1)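 BDF1 mice (C57Blk/6 × DBA/2) implanted sc by trocar with ~40 mg Lewis lung tumor fragments from bacteriologically sterile donor tumors. Single ip dose on day 1 or 2, as a solution or suspension in water (CMC or gum acacia) or saline (HPC or Tween 80). Read-out is […]. Same-dose toxicity controls were run in nontumor-bearing mice.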

[2] = Antitumor activity against mouse early Lewis lung carcinoma allografted in BDF1 mouse assessed as increase in host life span at 40 mg/kg, ip administered as single dose on 1 or 2 days post-tumor implantation; format: functional; conditions: route intraperitoneal; outline: as §1
Mus musculus [3] = assay: Antitumor activity against mouse advanced Lewis lung carcinoma allografted in BDF1 mouse assessed as complete regression of established tumor at 60 mg/kg, ip administered as single dose on 7th day post-tumor implantation; format: functional, organism-based; design: dose 60 mg/kg
Outline: (§2)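 BDF1 mice (C57Blk/6 × DBA/2) implanted sc by trocar with Lewis lung tumor fragments of about 40 mg, taken only from bacteriologically sterile donor tumors. Mice bearing tumors of about 400 mg (day 6-7) were selected. Each received a single ip dose on day 7, at or below the LD10 in normal mice. Groups were of 10 mice. Tumor weight was taken from calipers as w = ab²/2, measured at least twice weekly. Matched non-tumor mice served as toxicity controls.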

Mus musculus [4] = assay: Antitumor activity against mouse advanced Lewis lung carcinoma allografted in BDF1 mouse assessed as complete regression of established tumor at 40 mg/kg, ip administered as single dose on 7th day post-tumor implantation; format: functional, organism-based; design: dose 40 mg/kg; outline: as §2
Mus musculus [5] = assay: Antitumor activity against mouse advanced Lewis lung carcinoma allografted in BDF1 mouse assessed as disease cure at 40 mg/kg, ip administered as single dose on 7th day post-tumor implantation measured for 80 days post-drug treatment; format: functional, organism-based; design: dose 40 mg/kg
Outline: (§3)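 BDF1 mice (C57Blk/6 × DBA/2) implanted sc by trocar with about 40 mg Lewis lung tumor fragments from bacteriologically sterile donors. Advanced-disease groups held tumors of about 400 mg by day 6-7, sized by caliper (w = ab²/2). Single ip injection on day 7, in water or saline vehicle, at or below the LD10 in normal mice. Tumors measured at least twice weekly.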

Mus musculus [6] = assay: Antitumor activity against mouse advanced Lewis lung carcinoma allografted in BDF1 mouse assessed as disease cure at 60 mg/kg, ip administered as single dose on 7th day post-tumor implantation measured for 80 days post-drug treatment; format: functional, organism-based; design: dose 60 mg/kg; outline: as §2
[7] = Antitumor activity against mouse advanced Lewis lung carcinoma allografted in BDF1 mouse assessed as increase in host life span at 60 mg/kg, ip administered as single dose on 7th day post-tumor implantation; format: functional; conditions: route intraperitoneal; outline: as §3
[8] = Antitumor activity against mouse early Lewis lung carcinoma allografted in BDF1 mouse assessed as time delay in tumor growth at 60 mg/kg, ip administered as single dose on 1 or 2 days post-tumor implantation; format: functional; conditions: route intraperitoneal
Outline: (§4)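 BDF1 mice (C57Blk/6 × DBA/2) implanted sc by trocar with ~40 mg Lewis lung tumor fragments from bacteriologically sterile donors. A single ip dose was given on day 1 or 2, as a solution or suspension in water or saline with suspending agent, at ≤0.5 ml. Tumors were measured by caliper at least twice weekly, with weight = ab²/2. Delay was taken as the days for the tumor to reach 1 g.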

[9] = Antitumor activity against mouse early Lewis lung carcinoma allografted in BDF1 mouse assessed as time delay in tumor growth at 40 mg/kg, ip administered as single dose on 1 or 2 days post-tumor implantation; format: functional; conditions: route intraperitoneal; outline: as §4
[10] = Antitumor activity against mouse advanced Lewis lung carcinoma allografted in BDF1 mouse assessed as increase in host life span at 40 mg/kg, ip administered as single dose on 7th day post-tumor implantation; format: functional; conditions: route intraperitoneal; outline: as §3
[11] = (§5) Antitumor activity against mouse early Lewis lung carcinoma allografted in ip dosed BDF1 mouse assessed as disease cure administered as single dose on 1 or 2 days post-tumor implantation measured for 80 days post-drug treatment; format: functional
Outline: (§6)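 BDF1 mice implanted sc by trocar with ~40 mg Lewis lung fragments from sterile donor tumors. A single ip dose was given on day 1 or 2 after implant, in water or saline vehicle. Cures were scored in animals observed for at least 80 days after treatment. Drug-toxicity controls were matched non-tumor-bearing mice monitored for body weight and deaths.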

[12] = Ratio of ED50 for antitumor activity against mouse L1210 cells allografted in ip dosed mouse to LD10 for mouse
Mus musculus [13] = assay: Antitumor activity against mouse advanced Lewis lung carcinoma allografted in ip dosed BDF1 mouse assessed as complete regression of established tumor administered as single dose on day 6 or 7 post-tumor implantation; format: functional, organism-based; outline: as §2
Mus musculus [14] = assay: Antitumor activity against mouse advanced Lewis lung carcinoma allografted in ip dosed BDF1 mouse assessed as disease cure administered as single dose on day 6 or 7 post-tumor implantation; format: functional, organism-based; outline: as §2
[15] = Antitumor activity against mouse advanced Lewis lung carcinoma allografted in ip dosed BDF1 mouse assessed as increase in host lifespan administered as single dose on day 6 or 7 post-tumor implantation; format: functional
Outline: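 Advanced Lewis lung model: about 40 mg fragments implanted sc by trocar into BDF1 mice, and mice with tumors of about 400 mg (day 6-7) selected. Tumor weight from calipers, w = ab²/2. Agent given as one ip dose in distilled water or physiological saline. Nontumor-bearing mice received matching doses as toxicity controls.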

[16] = Antitumor activity against mouse early Lewis lung carcinoma allografted in BDF1 mouse assessed as increase in host life span at 26 mg/kg, ip administered as single dose on 1 or 2 days post-tumor implantation; format: functional; conditions: route intraperitoneal; outline: as §1
Mus musculus [17] = assay: Antitumor activity against mouse advanced Lewis lung carcinoma allografted in BDF1 mouse assessed as disease cure at 37 mg/kg, ip administered as single dose on 7th day post-tumor implantation measured for 80 days post-drug treatment; format: functional, organism-based; design: dose 37 mg/kg; outline: as §2
Mus musculus [18] = assay: Antitumor activity against mouse advanced Lewis lung carcinoma allografted in BDF1 mouse assessed as disease cure at 25 mg/kg, ip administered as single dose on 7th day post-tumor implantation measured for 80 days post-drug treatment; format: functional, organism-based; design: dose 25 mg/kg; outline: as §2
Mus musculus [19] = assay: Antitumor activity against mouse advanced Lewis lung carcinoma allografted in BDF1 mouse assessed as disease cure at 16 mg/kg, ip administered as single dose on 7th day post-tumor implantation measured for 80 days post-drug treatment; format: functional, organism-based; design: dose 16 mg/kg; outline: as §2
[20] = Antitumor activity against mouse advanced Lewis lung carcinoma allografted in BDF1 mouse assessed as increase in host life span at 37 mg/kg, ip administered as single dose on 7th day post-tumor implantation; format: functional; conditions: route intraperitoneal; outline: as §3
[21] = Antitumor activity against mouse advanced Lewis lung carcinoma allografted in BDF1 mouse assessed as increase in host life span at 25 mg/kg, ip administered as single dose on 7th day post-tumor implantation; format: functional; conditions: route intraperitoneal; outline: as §3
[22] = Antitumor activity against mouse advanced Lewis lung carcinoma allografted in BDF1 mouse assessed as increase in host life span at 16 mg/kg, ip administered as single dose on 7th day post-tumor implantation; format: functional; conditions: route intraperitoneal; outline: as §3
Mus musculus [23] = assay: Antitumor activity against mouse advanced Lewis lung carcinoma allografted in BDF1 mouse assessed as complete regression of established tumor at 37 mg/kg, ip administered as single dose on 7th day post-tumor implantation; format: functional, organism-based; design: dose 37 mg/kg; outline: as §2
Mus musculus [24] = assay: Antitumor activity against mouse advanced Lewis lung carcinoma allografted in BDF1 mouse assessed as complete regression of established tumor at 25 mg/kg, ip administered as single dose on 7th day post-tumor implantation; format: functional, organism-based; design: dose 25 mg/kg; outline: as §2
Mus musculus [25] = assay: Antitumor activity against mouse advanced Lewis lung carcinoma allografted in BDF1 mouse assessed as complete regression of established tumor at 16 mg/kg, ip administered as single dose on 7th day post-tumor implantation; format: functional, organism-based; design: dose 16 mg/kg; outline: as §2
[26] = Antitumor activity against mouse early Lewis lung carcinoma allografted in BDF1 mouse assessed as time delay in tumor growth at 26 mg/kg, ip administered as single dose on 1 or 2 days post-tumor implantation; format: functional; conditions: route intraperitoneal; outline: as §4
Mus musculus [27] = assay: Antitumor activity against mouse advanced Lewis lung carcinoma allografted in BDF1 mouse assessed as complete regression of established tumor at 13 mg/kg, ip administered as single dose on 7th day post-tumor implantation; format: functional, organism-based; design: dose 13 mg/kg; outline: as §3
Mus musculus [28] = assay: Antitumor activity against mouse advanced Lewis lung carcinoma allografted in BDF1 mouse assessed as disease cure at 13 mg/kg, ip administered as single dose on 7th day post-tumor implantation measured for 80 days post-drug treatment; format: functional, organism-based; design: dose 13 mg/kg; outline: as §3
[29] = Antitumor activity against mouse advanced Lewis lung carcinoma allografted in BDF1 mouse assessed as increase in host life span at 13 mg/kg, ip administered as single dose on 7th day post-tumor implantation; format: functional; conditions: route intraperitoneal; outline: as §3
Mus musculus [30] = assay: as §5; format: functional; outline: as §6
Mus musculus [31] = assay: Antitumor activity against mouse early Lewis lung carcinoma allografted in ip dosed BDF1 mouse administered as single dose on 1 or 2 days post-tumor implantation measured for 80 days post-drug treatment; format: functional, organism-based; outline: as §6

With `O=NN(CCCl)C(=O)N[C@H]1CC[C@H](CCl)CC1` the ILS at 60 mg/kg [1] was 87%, the ILS at 40 mg/kg [2] was 74% and the inhibition (Mus musculus [3]) was “inactive”. The inhibition (Mus musculus [4]) was “inactive”, the Activity (Mus musculus [5]) was “inactive” and the Activity (Mus musculus [6]) was “inactive”. For the same compound, the ILS at 60 mg/kg [7] was 109%, the Time [8] was 4.3 days and the Time [9] was 5.2 days. The ILS at 40 mg/kg [10] was 51%, the Activity [11] was 10% and the Ratio [12] was 0.6. The inhibition (Mus musculus [13]) was “inactive”, the Activity (Mus musculus [14]) was “inactive” and the ILS [15] was greater than 25%.
Compound `CO[C@H]1CC[C@H](NC(=O)N(CCCl)N=O)CC1` has an ILS at 60 mg/kg [1] of 18%, an ILS at 40 mg/kg [2] of 0% and an ILS at 26 mg/kg [16] of 18%. For the same compound, the Activity (Mus musculus [17]) was “inactive”, the Activity (Mus musculus [18]) was “inactive” and the Activity (Mus musculus [19]) was “inactive”. For the same compound, the ILS at 37 mg/kg [20] was 29%, the ILS at 25 mg/kg [21] was 29% and the ILS at 16 mg/kg [22] was 20%. The inhibition (Mus musculus [23]) was “inactive”, the inhibition (Mus musculus [24]) was “inactive” and the inhibition (Mus musculus [25]) was “inactive”. For the same compound, the Time [8] was 9.5 days, the Time [9] was 2 days and the Time [26] was 0 days. For the same compound, the inhibition (Mus musculus [13]) was “inactive”, the Activity (Mus musculus [14]) was “inactive” and the ILS [15] was greater than 25%.
In the case of `O=NN(CCCl)C(=O)N[C@H]1C(O)O[C@H](CO)[C@@H](O)[C@@H]1O` (some centres not stated) [CHLOROZOTOCIN], the inhibition (Mus musculus [27]) is reported as “inactive”, the Activity (Mus musculus [28]) is reported as “inactive” and the ILS at 13 mg/kg [29] is reported as 25%. The Activity (Mus musculus [30]) was “inactive”, the Activity (Mus musculus [31]) was “inactive” and the Ratio [12] was 0.4. The inhibition (Mus musculus [13]) was “inactive”, the Activity (Mus musculus [14]) was “inactive” and the ILS [15] was greater than 25%.
